Reference: ChEMBL document CHEMBL1687776, “Origin and molecular evolution of the determinant of methicillin resistance in staphylococci” (2010)
Converted amounts (≈) assume the structure as drawn.

Experiments:
Staphylococcus vitulinus [1] = experiment: Antibacterial activity against mecA-negative Staphylococcus vitulinus SVMN03 by agar dilution method; assay type: functional; settings: Mammaliicoccus vitulinus
In short: (§1)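 MIC by agar dilution on Mueller-Hinton agar following CLSI guidelines. Resistance was assigned using CLSI breakpoints. Agents tested were oxacillin, ampicillin, ceftizoxime, ceftriaxone and cefoxitin. Strains were from animal or food sources and identified by hsp60 and/or sodA sequencing. mecA absence was assessed by PCR with degenerate primers for mecA and its homologues.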

[2] = tested on: Staphylococcus fleurettii; experiment: Antibacterial activity against methicillin-resistant mecA-positive Staphylococcus fleurettii SFMP07 by agar dilution method; assay type: functional; settings: Mammaliicoccus fleurettii
In short: (§2)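 MIC by agar dilution on Mueller-Hinton agar per CLSI guidance; resistance judged against CLSI breakpoints. Strains were animal or food isolates (type strains for S. sciuri subspecies), typed by hsp60 and/or sodA sequencing; mecA homologue carriage checked by PCR with degenerate primers. Agents tested: oxacillin, ampicillin, ceftizoxime, ceftriaxone, cefoxitin.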

[3] = tested on: Staphylococcus fleurettii; experiment: Antibacterial activity against methicillin-resistant mecA-positive Staphylococcus fleurettii SFMP08 by agar dilution method; assay type: functional; settings: Mammaliicoccus fleurettii; in short: as §2
Staphylococcus vitulinus [4] = experiment: Antibacterial activity against mecA-negative Staphylococcus vitulinus SVMN05 by agar dilution method; assay type: functional; settings: Mammaliicoccus vitulinus; in short: as §2
Staphylococcus vitulinus [5] = experiment: Antibacterial activity against methicillin-resistant mecA-positive Staphylococcus vitulinus SVMP05 by agar dilution method; assay type: functional; settings: Mammaliicoccus vitulinus; in short: as §2
Staphylococcus vitulinus [6] = experiment: Antibacterial activity against methicillin-resistant mecA-positive Staphylococcus vitulinus SVMP04 by agar dilution method; assay type: functional; settings: Mammaliicoccus vitulinus; in short: as §2
Staphylococcus vitulinus [7] = experiment: Antibacterial activity against mecA-negative Staphylococcus vitulinus SVMN06 by agar dilution method; assay type: functional; settings: Mammaliicoccus vitulinus; in short: as §2
Staphylococcus vitulinus [8] = experiment: Antibacterial activity against mecA-negative Staphylococcus vitulinus SVMN12 by agar dilution method; assay type: functional; settings: Mammaliicoccus vitulinus; in short: as §2
Staphylococcus vitulinus [9] = experiment: Antibacterial activity against methicillin-resistant mecA-positive Staphylococcus vitulinus SVMP01 by agar dilution method; assay type: functional; settings: Mammaliicoccus vitulinus; in short: as §2
[10] = Antibacterial activity against methicillin-resistant mecA-positive Staphylococcus sciuri subsp. rodentium ATCC 700061T by agar dilution method; assay type: functional; settings: Mammaliicoccus sciuri; in short: as §2
[11] = tested on: Staphylococcus fleurettii; experiment: Antibacterial activity against methicillin-resistant mecA-positive Staphylococcus fleurettii SFMP02 by agar dilution method; assay type: functional; settings: Mammaliicoccus fleurettii; in short: as §2
Staphylococcus vitulinus [12] = experiment: Antibacterial activity against methicillin-resistant mecA-positive Staphylococcus vitulinus SVMP02 by agar dilution method; assay type: functional; settings: Mammaliicoccus vitulinus; in short: as §2
[13] = tested on: Staphylococcus fleurettii; experiment: Antibacterial activity against mecA-negative Staphylococcus fleurettii SFMN01 by agar dilution method; assay type: functional; settings: Mammaliicoccus fleurettii; in short: as §1
[14] = tested on: Staphylococcus fleurettii; experiment: Antibacterial activity against methicillin-resistant mecA-positive Staphylococcus fleurettii SFMP03 by agar dilution method; assay type: functional; settings: Mammaliicoccus fleurettii; in short: as §2
[15] = tested on: Staphylococcus fleurettii; experiment: Antibacterial activity against methicillin-resistant mecA-positive Staphylococcus fleurettii SFMP04 by agar dilution method; assay type: functional; settings: Mammaliicoccus fleurettii; in short: as §2
[16] = Antibacterial activity against mecA-positive Staphylococcus sciuri subsp. carnaticus ATCC 700058T by agar dilution method; settings: Mammaliicoccus sciuri
Staphylococcus vitulinus [17] = experiment: Antibacterial activity against mecA-negative Staphylococcus vitulinus SVMN11 by agar dilution method; assay type: functional; settings: Mammaliicoccus vitulinus; in short: as §2
[18] = tested on: Staphylococcus fleurettii; experiment: Antibacterial activity against methicillin-resistant mecA-positive Staphylococcus fleurettii SFMP01(CCUG 43834T) by agar dilution method; assay type: functional; settings: Mammaliicoccus fleurettii; in short: as §2
Staphylococcus vitulinus [19] = experiment: Antibacterial activity against mecA-negative Staphylococcus vitulinus SVMN02 by agar dilution method; assay type: functional; settings: Mammaliicoccus vitulinus; in short: as §2
Staphylococcus vitulinus [20] = experiment: Antibacterial activity against mecA-negative Staphylococcus vitulinus SVMN14 by agar dilution method; assay type: functional; settings: Mammaliicoccus vitulinus; in short: as §2
[21] = tested on: Staphylococcus fleurettii; experiment: Antibacterial activity against mecA-negative Staphylococcus fleurettii SFMN02 by agar dilution method; assay type: functional; settings: Mammaliicoccus fleurettii; in short: as §1
Staphylococcus vitulinus [22] = experiment: Antibacterial activity against mecA-negative Staphylococcus vitulinus SVMN07 by agar dilution method; assay type: functional; settings: Mammaliicoccus vitulinus; in short: as §2
Staphylococcus vitulinus [23] = experiment: Antibacterial activity against methicillin-resistant mecA-positive Staphylococcus vitulinus SVMP03 by agar dilution method; assay type: functional; settings: Mammaliicoccus vitulinus; in short: as §2
Staphylococcus vitulinus [24] = experiment: Antibacterial activity against mecA-negative Staphylococcus vitulinus SVMN01 (ATCC 51145T) by agar dilution method; assay type: functional; settings: Mammaliicoccus vitulinus; in short: as §1
Staphylococcus vitulinus [25] = experiment: Antibacterial activity against mecA-negative Staphylococcus vitulinus SVMN08 by agar dilution method; assay type: functional; settings: Mammaliicoccus vitulinus; in short: as §1
Staphylococcus vitulinus [26] = experiment: Antibacterial activity against mecA-negative Staphylococcus vitulinus SVMN09 by agar dilution method; assay type: functional; settings: Mammaliicoccus vitulinus; in short: as §2
[27] = tested on: Staphylococcus fleurettii; experiment: Antibacterial activity against methicillin-resistant mecA-positive Staphylococcus fleurettii SFMP06 by agar dilution method; assay type: functional; settings: Mammaliicoccus fleurettii; in short: as §2
Mammaliicoccus lentus = experiment: Antibacterial activity against mecA-negative Staphylococcus lentus ATCC 29070T by agar dilution method; assay type: functional; in short: as §1
[28] = Antibacterial activity against methicillin-resistant mecA-positive Staphylococcus sciuri subsp. sciuri ATCC 29062T by agar dilution method; assay type: functional; settings: Mammaliicoccus sciuri; in short: as §2
[29] = tested on: Staphylococcus fleurettii; experiment: Antibacterial activity against methicillin-resistant mecA-positive Staphylococcus fleurettii SFMP05 by agar dilution method; assay type: functional; settings: Mammaliicoccus fleurettii; in short: as §2
Staphylococcus vitulinus [30] = experiment: Antibacterial activity against mecA-negative Staphylococcus vitulinus SVMN04 by agar dilution method; assay type: functional; settings: Mammaliicoccus vitulinus; in short: as §2
Staphylococcus vitulinus [31] = experiment: Antibacterial activity against mecA-negative Staphylococcus vitulinus SVMN13 by agar dilution method; assay type: functional; settings: Mammaliicoccus vitulinus; in short: as §1
Staphylococcus vitulinus [32] = experiment: Antibacterial activity against methicillin-resistant mecA-positive Staphylococcus vitulinus SVMP06 by agar dilution method; assay type: functional; settings: Mammaliicoccus vitulinus; in short: as §2
Staphylococcus vitulinus [33] = experiment: Antibacterial activity against mecA-negative Staphylococcus vitulinus SVMN10 by agar dilution method; assay type: functional; settings: Mammaliicoccus vitulinus; in short: as §1

SMILES | MIC (Staphylococcus vitulinus [1]) [µg/mL] | MIC [2] [µg/mL] | MIC [3] [µg/mL] | MIC (Staphylococcus vitulinus [4]) [µg/mL] | MIC (Staphylococcus vitulinus [5]) [µg/mL] | MIC (Staphylococcus vitulinus [6]) [µg/mL] | MIC (Staphylococcus vitulinus [7]) [µg/mL] | MIC (Staphylococcus vitulinus [8]) [µg/mL] | MIC (Staphylococcus vitulinus [9]) [µg/mL] | MIC [10] [µg/mL] | MIC [11] [µg/mL] | MIC (Staphylococcus vitulinus [12]) [µg/mL] | MIC [13] [µg/mL] | MIC [14] [µg/mL] | MIC [15] [µg/mL] | MIC [16] [µg/mL] | MIC (Staphylococcus vitulinus [17]) [µg/mL] | MIC [18] [µg/mL] | MIC (Staphylococcus vitulinus [19]) [µg/mL] | MIC (Staphylococcus vitulinus [20]) [µg/mL] | other results
CC1(C)S[C@@H]2[C@H](NC(=O)[C@H](N)c3ccccc3)C(=O)N2[C@H]1C(=O)O [AMPICILLIN] | < 0.063 | 0.25 (≈ 0.715 µM) | 1 (≈ 2.86 µM) | < 0.063 | < 0.063 | < 0.063 | < 0.063 | < 0.063 | < 0.063 | 0.125 (≈ 0.358 µM) | 1 (≈ 2.86 µM) | < 0.063 | 0.125 (≈ 0.358 µM) | 1 (≈ 2.86 µM) | 1 (≈ 2.86 µM) | 0.125 (≈ 0.358 µM) | 0.125 (≈ 0.358 µM) | 1 (≈ 2.86 µM) | < 0.063 | < 0.063 | MIC [21]: 0.125 µg/mL (≈ 0.358 µM); MIC (Staphylococcus vitulinus [22]): < 0.063 µg/mL; MIC (Staphylococcus vitulinus [23]): < 0.063 µg/mL; MIC (Staphylococcus vitulinus [24]): 0.125 µg/mL (≈ 0.358 µM); MIC (Staphylococcus vitulinus [25]): < 0.063 µg/mL; MIC (Staphylococcus vitulinus [26]): < 0.063 µg/mL; MIC [27]: 1 µg/mL (≈ 2.86 µM); MIC (Mammaliicoccus lentus): < 0.063 µg/mL; MIC [28]: 0.125 µg/mL (≈ 0.358 µM); MIC [29]: 0.25 µg/mL (≈ 0.715 µM); MIC (Staphylococcus vitulinus [30]): < 0.063 µg/mL; MIC (Staphylococcus vitulinus [31]): < 0.063 µg/mL; MIC (Staphylococcus vitulinus [32]): < 0.063 µg/mL; MIC (Staphylococcus vitulinus [33]): < 0.063 µg/mL
CO/N=C(\C(=O)N[C@@H]1C(=O)N2C(C(=O)O)=C(CSc3nc(=O)c(O)nn3C)CS[C@H]12)c1csc(N)n1 [CEFTRIAXONE] | 1 (≈ 1.8 µM) | 8 (≈ 14.4 µM) | 16 (≈ 28.9 µM) | 1 (≈ 1.8 µM) | 4 (≈ 7.21 µM) | 2 (≈ 3.61 µM) | 4 (≈ 7.21 µM) | 1 (≈ 1.8 µM) | 4 (≈ 7.21 µM) | 8 (≈ 14.4 µM) | 16 (≈ 28.9 µM) | 2 (≈ 3.61 µM) | 4 (≈ 7.21 µM) | 64 (≈ 115 µM) | 64 (≈ 115 µM) | 8 (≈ 14.4 µM) | 4 (≈ 7.21 µM) | 16 (≈ 28.9 µM) | 4 (≈ 7.21 µM) | 2 (≈ 3.61 µM) | MIC [21]: 4 µg/mL (≈ 7.21 µM); MIC (Staphylococcus vitulinus [22]): 2 µg/mL (≈ 3.61 µM); MIC (Staphylococcus vitulinus [23]): 4 µg/mL (≈ 7.21 µM); MIC (Staphylococcus vitulinus [24]): 8 µg/mL (≈ 14.4 µM); MIC (Staphylococcus vitulinus [25]): 0.25 µg/mL (≈ 0.451 µM); MIC (Staphylococcus vitulinus [26]): 2 µg/mL (≈ 3.61 µM); MIC [27]: 32 µg/mL (≈ 57.7 µM); MIC (Mammaliicoccus lentus): 2 µg/mL (≈ 3.61 µM); MIC [28]: 8 µg/mL (≈ 14.4 µM); MIC [29]: 8 µg/mL (≈ 14.4 µM); MIC (Staphylococcus vitulinus [30]): 2 µg/mL (≈ 3.61 µM); MIC (Staphylococcus vitulinus [31]): 1 µg/mL (≈ 1.8 µM); MIC (Staphylococcus vitulinus [32]): 2 µg/mL (≈ 3.61 µM); MIC (Staphylococcus vitulinus [33]): 1 µg/mL (≈ 1.8 µM)
CO[C@@]1(NC(=O)Cc2cccs2)C(=O)N2C(C(=O)O)=C(COC(N)=O)CS[C@@H]21 [CEFOXITIN] | 0.5 (≈ 1.17 µM) | 1 (≈ 2.34 µM) | 2 (≈ 4.68 µM) | 1 (≈ 2.34 µM) | 1 (≈ 2.34 µM) | 1 (≈ 2.34 µM) | 2 (≈ 4.68 µM) | 1 (≈ 2.34 µM) | 2 (≈ 4.68 µM) | 2 (≈ 4.68 µM) | 1 (≈ 2.34 µM) | 1 (≈ 2.34 µM) | 2 (≈ 4.68 µM) | 8 (≈ 18.7 µM) | 4 (≈ 9.36 µM) | 2 (≈ 4.68 µM) | 1 (≈ 2.34 µM) | 2 (≈ 4.68 µM) | 1 (≈ 2.34 µM) | 0.5 (≈ 1.17 µM) | MIC [21]: 2 µg/mL (≈ 4.68 µM); MIC (Staphylococcus vitulinus [22]): 2 µg/mL (≈ 4.68 µM); MIC (Staphylococcus vitulinus [23]): 2 µg/mL (≈ 4.68 µM); MIC (Staphylococcus vitulinus [24]): 2 µg/mL (≈ 4.68 µM); MIC (Staphylococcus vitulinus [25]): 0.25 µg/mL (≈ 0.585 µM); MIC (Staphylococcus vitulinus [26]): 1 µg/mL (≈ 2.34 µM); MIC [27]: 2 µg/mL (≈ 4.68 µM); MIC (Mammaliicoccus lentus): 2 µg/mL (≈ 4.68 µM); MIC [28]: 2 µg/mL (≈ 4.68 µM); MIC [29]: 1 µg/mL (≈ 2.34 µM); MIC (Staphylococcus vitulinus [30]): 1 µg/mL (≈ 2.34 µM); MIC (Staphylococcus vitulinus [31]): 1 µg/mL (≈ 2.34 µM); MIC (Staphylococcus vitulinus [32]): 1 µg/mL (≈ 2.34 µM); MIC (Staphylococcus vitulinus [33]): 0.5 µg/mL (≈ 1.17 µM)
